D1 allo mod: D1 dopamine receptor (human) allosteric modulation; AID 641; P21728; HEK293 D1, CRE-luciferase, dopamine EC30 potentiation; actives deviate in either direction; B-score at 10 µM; hit rate 5.9% among 58,000;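 active = luminescence count or its row- and column-corrected plate score outside the 99.7% band of the plate's sample wells, on either side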
Target sequence (P21728 whole entry, looked up): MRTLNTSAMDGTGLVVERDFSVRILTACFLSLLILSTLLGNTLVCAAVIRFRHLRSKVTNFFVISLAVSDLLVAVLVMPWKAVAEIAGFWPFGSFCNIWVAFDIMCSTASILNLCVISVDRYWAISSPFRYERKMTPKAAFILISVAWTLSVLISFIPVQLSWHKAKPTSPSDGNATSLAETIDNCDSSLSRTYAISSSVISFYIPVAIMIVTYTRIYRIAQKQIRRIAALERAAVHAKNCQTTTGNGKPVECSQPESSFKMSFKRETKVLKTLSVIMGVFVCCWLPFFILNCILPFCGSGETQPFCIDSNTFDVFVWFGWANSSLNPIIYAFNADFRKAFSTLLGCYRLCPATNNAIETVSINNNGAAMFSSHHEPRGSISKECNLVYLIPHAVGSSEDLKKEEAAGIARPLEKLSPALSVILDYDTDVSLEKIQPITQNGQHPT
AP ELISA ortho: orthogonal test for alternative complement pathway inhibitors. Human serum alternative complement pathway, LPS-coated ELISA, C3 deposition; tested in compound mixtures. inhibition, % at 5 µM. hit rate 0.08% among 62,000. AID 1235;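 active = inhibition above 30% in each of the two pooled mixtures holding the compound, so the lower value exceeds 30%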
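Assay system: Human serum alternative complement pathway, C3 deposition on LPS-coated wells | Incubation: 1 h serum-compound exposure at 37 °C | Doses: 5 µM per compound in ten-compound mixtures | Read-out: Percent inhibition | Technique: ELISA with HRP anti-human C3 antibody, TMB substrate, absorbance 450 nm | Replication: Two pool placements per compound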
M1 ag: M1 muscarinic receptor agonism; CHO-M1 cells, Fluo-4 calcium fluorescence, agonist mode; hits give high values; B-score at 10 µM; hit rate 3% among 64,000; AID 626;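 active = fluorescence rise, raw or as B-score row- and column-corrected plate score, outside the 99.7% band of its plate's samples, either direction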
M1 antagonist: blocks the rat M1 muscarinic receptor response to acetylcholine | P08482 | CHO-M1 cells, Fluo-4 calcium, ACh EC80 antagonist mode; hits give low values | B-score at 10 µM | hit rate 3.4% among 64,000 | AID 628;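 active = calcium fluorescence response, raw or row-and-column corrected B-score, differing from the plate sample mean either way at a set confidence level, mostly lower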
mHtt clearance: compounds clearing mutant huntingtin protein. HeLa Exon1htt(103Q)mCFP, aggregate imaging; zero = plate's median compound well. inhibition, % at 1.5 µM. hit rate 0.42% among 47,000;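 active = inhibition of aggregate fluorescence above about 70%, also judged a hit by eye on the cell image, limit read from the data, passing the limit was not always enough; inconclusive = no rule stated for this call; inactive = not judged a hit on image review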;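 note: cells exposed to compound for three days before fixation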
D1 mod confirm: confirmation of human D1 dopamine receptor allosteric modulators; shares compounds with D1 allo mod; HEK293 D1 CRE-luciferase, dopamine EC30 potentiation; hits give high values; luminescence at 10 µM; hit rate 88% among 2,200;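 active = luminescence in either of two replicates above the same-plate mean plus 3 SD of the low-dose dopamine control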
D1 ag no DA: D1 (human) signaling in absence of dopamine; shares compounds with D1 allo mod; HEK293 D1 CRE-luciferase, luminescence, no dopamine; hits give high values; luminescence at 10 µM; hit rate 0.8% among 1,900; AID 646; in the data active = luminescence above about 3900
Isoprot counter: counter-screen for D1 modulators: isoproterenol response in HEK293 cells. shares compounds with D1 allo mod. HEK293 D1 CRE-luciferase, isoproterenol EC30 counter-screen. calls only at 10 µM. hit rate 63% among 2,200. AID 647;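 active = luminescence in either replicate above plate mean of wells with a partly effective reference agonist dose plus 3 SD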;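 note: isoproterenol raises cAMP through native beta-adrenoceptor Gs so signal bypasses D1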
Of the large screens only hits and unclear results are named; the others gave an inactive call (follow-up assays come after a bar, where shown). A selection: hits, their analogues and other compounds. The true share with any hit is near 9%.

CCOC(=O)C1CCCN(CC(=O)NC2CC2)C1 (centres undefined)	none (no result: mHtt clearance)
CCn1nnnc1SCC(=O)Nc1cc(OC)cc(OC)c1	none (no result: mHtt clearance)
COC(=O)c1sc(NC(=O)Cc2cccs2)nc1C	none
O=C(NCc1ccc2c(c1)OCO2)C1CCC(CNc2c(N3CCCC3)c(=O)c2=O)CC1 (centres undefined)	D1 allo mod 2.3 (no result: mHtt clearance) | D1 mod confirm inactive | D1 ag no DA inactive | Isoprot counter inactive
NC(=O)c1cc(Br)cc2c3c([nH]c12)CCCC3	D1 allo mod 3.9 (no result: mHtt clearance) | D1 mod confirm 11200 | D1 ag no DA inactive | Isoprot counter active
COc1ccc(F)cc1S(=O)(=O)NC1CCCC1	none (no result: D1 allo mod, AP ELISA ortho, M1 ag, M1 antagonist)
COc1ccc(NC(=O)CCc2nc(-c3ccccc3F)no2)cc1	none (no result: mHtt clearance)
O=C(COc1ccccc1)Nn1cnc2ccccc21	none (no result: mHtt clearance)
CCOC(=O)c1c(NC(=O)CN(CC)CC)sc2c1CCN(C(=O)OCC)C2	D1 allo mod 6.1 (no result: M1 ag, M1 antagonist, mHtt clearance) | D1 mod confirm 8852 | D1 ag no DA inactive | Isoprot counter active
COc1ccc(Cl)cc1NC(=O)CSc1nc(N2CCCCC2)nc(N2CCCCC2)n1	none (no result: D1 allo mod, mHtt clearance)
COc1ccc(-c2nnc(-c3ccc(Br)o3)o2)cc1OC	D1 allo mod 4.79 (no result: mHtt clearance) | D1 mod confirm 8496 | D1 ag no DA inactive | Isoprot counter inactive
CCC(=O)Nc1nonc1-c1nc2ccccc2n1Cc1ccccc1	D1 allo mod 3.3 | D1 mod confirm 13704 | D1 ag no DA inactive | Isoprot counter active
CCOC(=O)N1CCC(NC(=O)c2cc(C(=O)Nc3ccc(OC)c(OC)c3)ccc2CO)CC1	none
CCCc1[nH]nc2c1C(c1cccnc1)C(C#N)=C(N)O2 (centres undefined)	D1 allo mod 6.7 | D1 mod confirm inactive | D1 ag no DA inactive | Isoprot counter inactive
Cc1cccc(Nc2nc(N)nc(CN3CCN(c4ccccc4)CC3)n2)c1	none (no result: mHtt clearance)
CCOC(=O)C1CCN(C(=O)Nc2ccc3c(c2)nc(C)n3C)CC1	none
CC(NC(=O)C(NC(=O)C1CCCN1C(=O)OC(C)(C)C)C(C)C)C(N)=O (centres undefined)	none
O=C(CCSc1nc2ccccc2o1)N1CCOCC1	D1 allo mod 3.6 | D1 mod confirm 7988 | D1 ag no DA inactive | Isoprot counter inactive
Cc1ccc(O)c(C2=NOC(O)(C(F)(F)F)C2)c1 (centres undefined)	none (no result: D1 allo mod, AP ELISA ortho, M1 ag, M1 antagonist)
COc1ccc(NS(=O)(=O)c2ccc3c(c2)Cc2ccccc2-3)cn1	none
COC(=O)c1ccc(CSc2nc3c(cnn3-c3ccc(F)cc3)c(=O)[nH]2)o1	D1 allo mod 5.3 (no result: mHtt clearance) | D1 mod confirm 9428 | D1 ag no DA inactive | Isoprot counter inactive
O=C(NC1CCCCC1)c1nn2c(C(F)(F)F)cc(-c3ccco3)nc2c1Br	none (no result: mHtt clearance)
CN=C1c2ccccc2CN1c1cccc(C(=O)OC)c1	D1 allo mod 12.7 (no result: mHtt clearance) | D1 mod confirm 19796 | D1 ag no DA inactive | Isoprot counter active
c1ccc2c(c1)nc(NCC1CCCO1)c1nnnn12 (centres undefined)	D1 allo mod 2.94 (no result: mHtt clearance) | D1 mod confirm 9992 | D1 ag no DA inactive | Isoprot counter inactive
N#CCCCCN1c2cccc3cccc(c23)S1(=O)=O	none (no result: mHtt clearance)
CCOC(=O)c1c(NC(=O)c2ccco2)n(C2CCCCC2)c2nc3ccccc3nc12	none (no result: D1 allo mod, AP ELISA ortho, M1 ag, M1 antagonist)
Cc1csc(Sc2nc3c(c(=O)[nH]c(=O)n3C)n2CCCc2ccccc2)n1	none (no result: mHtt clearance)
COC(=O)COc1ccc(Oc2nc(SC)nc(N(C)C)n2)nn1	none (no result: AP ELISA ortho, mHtt clearance)
CC(C)Oc1ccc2c3c(c(=O)oc2c1)CCC3	D1 allo mod 5.8 | D1 mod confirm 11556 | D1 ag no DA inactive | Isoprot counter active
Clc1ccc(CCNc2nc3ccccc3n3nnnc23)cc1	none (no result: D1 allo mod, AP ELISA ortho, M1 ag, M1 antagonist)
COC(=O)c1cc(Cc2ccc(N)c(C(=O)OC)c2)ccc1N	D1 allo mod 3 | D1 mod confirm 7532 | Isoprot counter active
COc1cc2c(cc1OC)/C(=C/C#N)NC(C)(C)C2	D1 allo mod 10 (no result: mHtt clearance) | D1 mod confirm 16360 | D1 ag no DA inactive | Isoprot counter active
CC(=O)Nc1ccc(S(=O)(=O)NCCSCc2ccc(Cl)cc2Cl)cc1	none (no result: D1 allo mod, AP ELISA ortho, M1 ag, M1 antagonist)
COc1cc(NC(=O)Cc2nn(C)c(=O)c3ccccc23)cc(OC)c1	none (no result: mHtt clearance)
COc1ccc(CCN2CC(C#N)=C3c4cc(OC)c(OC)cc4CCN3C2)cc1OC	D1 allo mod 4.99 | D1 mod confirm 14004 | D1 ag no DA inactive | Isoprot counter active
CCOC(=O)c1c(N)nn(C(=O)C(C)(C)C)c1-c1ccccc1	none
COCCCn1c2nc3ccccc3nc2c2c(=O)n(CC3CCCO3)cnc21 (centres undefined)	D1 allo mod 6.36 (no result: AP ELISA ortho, mHtt clearance) | D1 mod confirm 8104 | Isoprot counter inactive
CCn1c(CSc2nnc(C)n2-c2ccccc2)nc2cc(S(=O)(=O)N(C)C)ccc21	D1 allo mod 1.8 | D1 mod confirm inactive | D1 ag no DA inactive | Isoprot counter inactive
Cn1c2c(c3ccccc31)CC/C2=N\O	D1 allo mod 4.71 (no result: mHtt clearance) | D1 mod confirm 8132 | D1 ag no DA inactive | Isoprot counter inactive
O=C(CSc1ccc2nnc(-c3ccc(F)cc3)n2n1)N1CCOCC1	none (no result: D1 allo mod, mHtt clearance)
CCOc1ccccc1-n1c(SCC(=O)Nc2ccc(CC)cc2)nc2n[nH]c(C)c2c1=N	D1 allo mod 1.95 (no result: AP ELISA ortho, mHtt clearance) | D1 mod confirm inactive | D1 ag no DA inactive | Isoprot counter inactive
Nc1nnc(-c2cn(-c3ccccc3)nc2-c2ccccc2)o1	D1 allo mod 3 | D1 mod confirm 15252 | D1 ag no DA inactive | Isoprot counter active
CCOC(=O)c1cc2cc(F)ccc2nc1C	D1 allo mod 10 (no result: mHtt clearance) | D1 mod confirm 12456 | D1 ag no DA inactive | Isoprot counter active
N#Cc1c2c(nc(N)c1-c1ccccc1)CCCCC2	D1 allo mod 4.52 | D1 mod confirm 7208 | D1 ag no DA inactive | Isoprot counter inactive
CNC(=O)c1ccccc1NC(=O)c1ccco1	none (no result: D1 allo mod, AP ELISA ortho, M1 ag, M1 antagonist)
O=C(Nc1nncs1)C1c2ccccc2Oc2ccccc21	none (no result: mHtt clearance)
COC(=O)c1ccccc1NC(=O)c1ccco1	D1 allo mod 4.37 | D1 mod confirm 11880 | D1 ag no DA inactive | Isoprot counter active
CCOC(=O)c1sc2nc(N3CCOCC3)c3c(c2c1N)CC(C)(C)N(C)C3	D1 allo mod 3.1 (no result: AP ELISA ortho) | D1 mod confirm 12684 | D1 ag no DA inactive | Isoprot counter active
CCOC(=O)CSc1nc2c(c(=O)[nH]c(=O)n2C)n1CCCc1ccccc1	none (no result: M1 ag, M1 antagonist)
Cc1ccccc1Cn1c(-c2cncs2)nc2ccccc21	D1 allo mod 14 | D1 mod confirm 20248 | Isoprot counter active
Cc1ccc2[nH]c(=O)c(CN(CCN3CCOCC3)C(=O)Nc3ccccc3F)cc2c1	none
CC1CCCCN1S(=O)(=O)c1ccc2c(c1)CCN2C(=O)C1CCC1 (centres undefined)	none (no result: mHtt clearance)
CC(C)(C)C1=Nn2c(nnc2-c2ccccc2F)SC1	D1 allo mod 21.4 | D1 mod confirm 20880 | Isoprot counter active

Bioassay records (PubChem)
